High-throughput results: PubChem BioAssay, several laboratories
MT stabilizer: microtubule stabilizers in HeLa cells, primary screen, imaging, high-content imaging; HeLa tubulin immunostaining HCS, 24 h; share of cells brighter than vehicle mean+2SD; % tubulin-high responders, % at 10 µM; hit rate 0.83% among 200,000; AID 2205, 2009;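 active means plate Z-score above 3 for both tubulin-high and condensed-nucleus cell shares, with cell loss under 80%, at 10 µM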;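 further: anti alpha tubulin signal scored within the nucleus-defined area of each cell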
L major viab: Leishmania major promastigote growth inhibition, primary screen | Leishmania major promastigotes, resazurin fluorescence viability | inhibition, % at 10 µM | hit rate 9% among 200,000; in the data active means inhibition above about 50%;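 further: promastigotes grown with compound for 44 hours at 28 °C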
bCat nuc transl: modulators of beta-catenin nuclear translocation, primary screen, imaging, HeLa cells, immunofluorescence, high-content. nuclear translocation activity, % at 5 µM. hit rate 0.3% among 190,000. AID 1665, 2009;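 active means nuclear translocation activity above 50% at 5 µM, with a well cell count of 50 or more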;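 further: per-cell ratio of nuclear to cytoplasmic median beta-catenin stain intensity; plate controls were DMSO negative control for no effect and GSK-3 inhibitor IX positive control for full effect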
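Test system: human HeLa cells, endogenous beta-catenin. Times: 24 h compound exposure, 37°C. Measured by: beta-catenin immunofluorescence imaging with DAPI.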
Ba/F3 V617F tox: reduced viability of JAK2V617F-dependent Ba/F3 cells, primary screen, JAK2V617F inhibitor project, cell-based, Ba/F3 EpoR-JAK2V617F, luminescence. ATP luminescence. inhibition, % at 5.6 µM. hit rate 1.1% among 220,000. AID 1446, 2008;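 active means inhibition above the campaign mean plus 3 SD over all tested compounds, cut at about 24% in these data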;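 further: cytokine-independent growth of Ba/F3 cells driven by EpoR plus mutant JAK2; 0% = DMSO-treated cells and 100% = JAK inhibitor I control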
BaF3 parental: parental Ba/F3 cell viability inhibition, counter-screen for JAK2V617F inhibitor project, murine pro-B, CellTiter-Glo luminescence. inhibition, % at 5.6 µM. CellTiter-Glo ATP luminescence. hit rate 1.1% among 220,000. AID 1486, 2009;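 active means inhibition above a per-campaign cutoff, the mean inhibition of all tested compounds plus 3 SD, cut at about 27% in these data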;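 further: 0% = DMSO wells and 100% = JAK Inhibitor I control wells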
APP transl inh: inhibitors of APP translation via 5'UTR reporter, primary screen, APP 5'UTR luciferase, SH-SY5Y cells; hit rate 0.82% among 190,000; AID 1285, 2008; SH-SY5Y APP 5'UTR-luciferase reporter, luminescence; inhibition, % at 2 µM;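 active means inhibition above a set limit, derived from the sample mean plus 3 SD, cut at about 45% in these data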
* hit, by the source's call. In the library only some 9.6% were active in any assay of this set; here they are far more common.

What do the screens show for `CCN(CC)S(=O)(=O)c1cc(C(=O)Nc2cc(Cl)ccc2N2CCN(C)CC2)ccc1Cl`?
MT stabilizer: 3; L major viab: 100*; Ba/F3 V617F tox: -2; BaF3 parental: 0; APP transl inh: -16

What do the screens show for `O=C(COc1ccc2c(c1)CCC2)N1CCN(c2ccccc2F)CC1`?
MT stabilizer: 4; L major viab: -1; bCat nuc transl: 1; Ba/F3 V617F tox: 5; BaF3 parental: 6; APP transl inh: 6

How did Cn1c(C(=O)NCCc2c[nH]c3ccccc23)cc2sccc21 do in these assays?
MT stabilizer: 2; L major viab: 14; Ba/F3 V617F tox: -4; BaF3 parental: 1; APP transl inh: -67

Results for COc1ccc(CC(=O)NCc2cccs2)cc1 ?
MT stabilizer: 43*; L major viab: 0; bCat nuc transl: 54*; Ba/F3 V617F tox: 8; BaF3 parental: 23; APP transl inh: 10

Results for Cn1c(-c2ccccc2)c[n+]2c1-c1ccccc1C2 ?
MT stabilizer: 6; L major viab: 8; bCat nuc transl: 3; Ba/F3 V617F tox: 85*; BaF3 parental: 63*; APP transl inh: -9

What do the screens show for `COC(=O)/C=C1\SC(N2CCOCC2)=C(c2ccc(OC)cc2)C1=O`?
MT stabilizer: 5; L major viab: 32; bCat nuc transl: -2; Ba/F3 V617F tox: -1; BaF3 parental: 2; APP transl inh: 3

How did COc1ccc(/C=N/Nc2cc(C)nc(-n3nc(C)cc3C)n2)c(OC)c1 do in these assays?
MT stabilizer: 4; L major viab: 99*; bCat nuc transl: -1; Ba/F3 V617F tox: 0; BaF3 parental: 3; APP transl inh: 8

What do the screens show for `COCCNC(=S)N1CCc2cc(OC)c(OC)cc2C1COc1ccc(C(C)C)cc1` (centres undefined)?
MT stabilizer: 3; L major viab: 20; bCat nuc transl: 0; Ba/F3 V617F tox: -3; BaF3 parental: 1; APP transl inh: 5

How did CCC(=NCc1ccc(Cl)c(Cl)c1)c1nc(-c2ccco2)oc1O do in these assays?
MT stabilizer: 4; L major viab: 25; bCat nuc transl: -1; Ba/F3 V617F tox: 0; BaF3 parental: 9; APP transl inh: 0

Results for O=C(COC(=O)c1cccs1)NC1CCCCC1 ?
MT stabilizer: 4; L major viab: -4; bCat nuc transl: 0; Ba/F3 V617F tox: -4; BaF3 parental: -3; APP transl inh: -3

What do the screens show for `Cc1nc(CS(=O)c2ccc(Cl)cc2)cc(NCc2ccc(Cl)cc2Cl)n1` (centres undefined)?
MT stabilizer: 1; L major viab: 7; Ba/F3 V617F tox: 1; BaF3 parental: 2; APP transl inh: -8

What do the screens show for `COc1ccccc1NC1=C(N2CCCCC2)C(=O)c2ccccc2C1=O`?
MT stabilizer: 5; L major viab: 100*; bCat nuc transl: 3; Ba/F3 V617F tox: 101*; BaF3 parental: 100*; APP transl inh: -11

What do the screens show for `CSc1nc2ccccc2n1Cc1c(Cl)cccc1Cl`?
MT stabilizer: 3; L major viab: 18; bCat nuc transl: -6; Ba/F3 V617F tox: 20; BaF3 parental: 30*; APP transl inh: -13

How did CC[n+]1ccccc1/C=C/Nc1ccccc1 do in these assays?
MT stabilizer: 2; L major viab: -2; bCat nuc transl: 0; Ba/F3 V617F tox: -4; BaF3 parental: 4; APP transl inh: -1

What do the screens show for `COc1ccccc1CNC(=O)c1c(N)n(CCCN2CCOCC2)c2nc3ccccc3nc12`?
MT stabilizer: 2; L major viab: 51*; bCat nuc transl: 1; Ba/F3 V617F tox: 3; BaF3 parental: 6; APP transl inh: 3

What do the screens show for `CC[n+]1ccc2cc(OC)c(OC)cc2c1Cc1ccc(OC)c(OC)c1`?
MT stabilizer: 2; L major viab: 0; bCat nuc transl: -1; Ba/F3 V617F tox: 1; BaF3 parental: 7; APP transl inh: -10

Results for O=C(NC1CCCC1)C(c1ccsc1)N(Cc1ccccc1)C(=O)Cc1cccs1 (centres undefined) ?
MT stabilizer: 1; L major viab: 31; bCat nuc transl: 0; Ba/F3 V617F tox: 1; BaF3 parental: 8; APP transl inh: -13

What do the screens show for `CCOc1cccc(N(C(=O)C2COc3ccccc3O2)C(C(=O)NC2CCCCC2)c2ccc(O)cc2)c1` (centres undefined)?
MT stabilizer: 1; L major viab: 82*; bCat nuc transl: 1; Ba/F3 V617F tox: -2; BaF3 parental: 1; APP transl inh: 16

Results for CCOc1ccc(NC(=S)Nc2ccc(OCc3ccccc3)cc2)cc1 ?
MT stabilizer: 2; L major viab: 52*; bCat nuc transl: -2; Ba/F3 V617F tox: 1; BaF3 parental: 8; APP transl inh: 14

Results for O=C1C(NS(=O)(=O)c2ccccc2)=C(N2CCN(c3ccc(F)cc3)CC2)C(=O)c2ccccc21 ?
bCat nuc transl: 0; Ba/F3 V617F tox: 4; BaF3 parental: 4

How did CCc1nnc(NC(=O)C2Cc3ccccc3CN2S(=O)(=O)c2ccc(C)cc2)s1 (centres undefined) do in these assays?
MT stabilizer: 4; L major viab: 39; bCat nuc transl: -1; Ba/F3 V617F tox: -3; BaF3 parental: 0; APP transl inh: -12

How did O=C(CN1CCN(Cc2ccccc2)CC1)Nc1ccc2c(c1)CCC2 do in these assays?
MT stabilizer: 5; L major viab: 74*; bCat nuc transl: 3; Ba/F3 V617F tox: 3; BaF3 parental: 7; APP transl inh: -4

Results for CC(C)CCN1CCN(Cc2cccc(C(F)(F)F)c2)CC1CCO (centres undefined) ?
MT stabilizer: 2; L major viab: 92*; bCat nuc transl: 0; Ba/F3 V617F tox: 1; BaF3 parental: 3; APP transl inh: 15

What do the screens show for `CCOc1ccccc1N1CCN(CC(O)COc2ccc3c(C)cc(=O)oc3c2)CC1` (centres undefined)?
MT stabilizer: 5; L major viab: 5; bCat nuc transl: 0; Ba/F3 V617F tox: -1; BaF3 parental: 0; APP transl inh: -10

Results for Cc1nn(C(=O)c2ccc([N+](=O)[O-])cc2)c(C)c1Br ?
bCat nuc transl: -3; Ba/F3 V617F tox: -6; BaF3 parental: 0

How did Cc1ccc2cc(CN(CC3CCCO3)C(=O)C(C)C)c(=O)[nH]c2c1 (centres undefined) do in these assays?
MT stabilizer: 2; L major viab: -3; bCat nuc transl: 0; Ba/F3 V617F tox: -5; BaF3 parental: 0; APP transl inh: -4

How did N#Cc1ccc(C(=O)CSc2n[nH]c(=O)n2Cc2ccco2)cc1 do in these assays?
bCat nuc transl: 0; Ba/F3 V617F tox: -4; BaF3 parental: 4
